Measured values taken from ChEMBL document CHEMBL3392986, “Hydroxamic acids block replication of hepatitis C virus” (J Med Chem, 2015).

What was measured:
[1] = system: Hepatitis C virus; test: Antiviral activity against HCV genotype 1b infected in human Huh7 cells after 3 days by luciferase reporter gene assay; format: functional, cell-based, Hepacivirus hominis; conditions: Huh-7, 72 h
[2] = Cytotoxicity against human HuH7 cells assessed as inhibition of cell viability after 3 days by CellTiter 96 assay
[3] = Therapeutic index, ratio of CC50 for human HuH7 cells to EC50 for HCV genotype 1b infected in human Huh7 cells
[4] = system: Hepatitis C virus; test: Antiviral activity against HCV genotype 1b infected in human Huh7 cells at 10 uM after 3 days by luciferase reporter gene assay; format: functional, Hepacivirus hominis; conditions: Huh-7, 72 h
Summary of the method: (§1)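 Subgenomic luciferase replicon cells seeded at 6 X 10^3 per well. Next day, medium containing compound in DMSO, or DMSO alone, was added. After three days, luciferase read with ViViRen live-cell substrate. Percent inhibition is the triplicate average; 2mA served as control in single-dose runs.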

[5] = Cytotoxicity against human HuH7 cells assessed as inhibition of cell viability at 10 uM after 3 days by CellTiter 96 assay; format: cell-based, Huh-7; conditions: read-out: INH
Summary of the method: (§2)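 Replicon cells plated at 6 X 10^3 per well and treated the next day with compound in DMSO, DMSO alone or nothing for three days at 37 °C/5% CO2. Viability measured by CellTiter 96 AQueous One, absorbance 450 nm. Percent inhibition is the average of triplicate wells.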

[6] = system: Hepatitis C virus; test: Antiviral activity against HCV genotype 1b infected in human Huh7 cells at 1 uM after 3 days by luciferase reporter gene assay; format: functional, Hepacivirus hominis; conditions: Huh-7, 72 h; summary of the method: as §1
[7] = Cytotoxicity against human HuH7 cells assessed as inhibition of cell viability at 1 uM after 3 days by CellTiter 96 assay; format: cell-based, Huh-7; conditions: read-out: INH; summary of the method: as §2
[8] = system: Hepatitis C virus; test: Antiviral activity against HCV genotype 1b infected in human Huh7 cells assessed as reduction in viral RNA level at 0.5 uM after 3 days by RT-qPCR; format: functional, Hepacivirus hominis, Huh-7; design: scale not given: the % may be the effect or the level left; conditions: in the assay text read “2 uM” for “0.5 uM”
Summary of the method: (§3)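 Replicon-bearing Huh7 cells, 6 X 10^3 per well, exposed to compound in DMSO or DMSO alone for three days at 37 °C/5% CO2. Replicon RNA quantified by TaqMan Cells-to-CT RT-qPCR with NS5B primers/probe, using GAPDH in parallel wells as reference. Level relative to DMSO-treated cells calculated as 2-∆∆CT. Triplicate wells.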

[9] = system: Hepatitis C virus; test: Antiviral activity against HCV genotype 1b infected in human Huh7 cells assessed as reduction in viral RNA level at 2 uM after 3 days by RT-qPCR; format: functional, Hepacivirus hominis, Huh-7; design: scale not given: the % may be the effect or the level left; summary of the method: as §3

O=C(NO)c1cc2ccc([N+](=O)[O-])cc2s1
EC50 [1]: 3.7 µM | CC50 at 72 h [2]: 54 µM | selectivity ratio ([3]; HuH7 cells): 15

O=C(NO)c1cc2cc([N+](=O)[O-])ccc2s1
EC50 [1]: 2.4 µM | CC50 at 72 h [2]: 34 µM | selectivity ratio ([3]; HuH7 cells): 14

O=C(NO)c1c[nH]c2ccccc12
inhibition at 10 µM [4]: 0%

O=C(NO)c1cn(Cc2ccccc2)c2ccccc12
cytotoxicity at 72 h, 10 µM [5]: 92% | inhibition at 10 µM [4]: 99%

CS(=O)(=O)c1ccc(/C=C/C(=O)NO)cc1
cytotoxicity at 72 h, 10 µM [5]: 0% | inhibition at 1 µM [6]: 30% | inhibition at 10 µM [4]: 93% | cytotoxicity at 72 h, 1 µM [7]: 0%

O=C(O)/C=C/c1ccc(C(F)(F)F)cc1
cytotoxicity at 72 h, 10 µM [5]: 0% | inhibition at 10 µM [4]: 19%

O=C(/C=C/c1cccnc1)NO
cytotoxicity at 72 h, 10 µM [5]: 2% | inhibition at 10 µM [4]: 40%

NC(=O)/C=C/c1ccc(C(F)(F)F)cc1
cytotoxicity at 72 h, 10 µM [5]: 1% | inhibition at 10 µM [4]: 6%

Cc1[nH]c2ccccc2c1CCNCc1ccc(/C=C/C(=O)NO)cc1 [PANOBINOSTAT]
CC50 at 72 h [2]: 0.0035 µM

O=C(/C=C/c1ccccc1)NO
EC50 [1]: 0.86 µM | CC50 at 72 h [2]: 39 µM | selectivity ratio ([3]; huh-7): 45

O=C(/C=C/c1ccc([N+](=O)[O-])cc1)NO
EC50 [1]: 0.45 µM | CC50 at 72 h [2]: 29 µM | selectivity ratio ([3]; HuH7 cells): 64

O=C(/C=C/c1ccc(C(F)(F)F)nc1)NO
EC50 [1]: 0.4 µM | CC50 at 72 h [2]: 19 µM | selectivity ratio ([3]; HuH7 cells): 48

O=C(NO)c1cc2ccccc2[nH]1
cytotoxicity at 72 h, 10 µM [5]: 7% | inhibition at 10 µM [4]: 45%

O=C(/C=C/c1ccc(Cl)cc1Cl)NO [CINNAMIC ACID HYDROXAMATE]
EC50 [1]: 0.078 µM | CC50 at 72 h [2]: 8.1 µM | selectivity ratio ([3]; HuH7 cells): 104

O=C(NO)c1ccc(C(F)(F)F)cc1
EC50 [1]: 5.4 µM | CC50 at 72 h [2]: > 100 µM | selectivity ratio ([3]; HuH7 cells): > 18

O=C(NO)c1cc2cc(Cl)ccc2s1
EC50 [1]: 0.69 µM | CC50 at 72 h [2]: 27 µM | Activity [8]: 75% | Activity [9]: 75% | selectivity ratio ([3]; HuH7 cells): 39

COc1ccc(/C=C/C(=O)NO)cc1
cytotoxicity at 72 h, 10 µM [5]: 0% | inhibition at 10 µM [4]: 15%

O=C(/C=C/c1ccc(Cl)cc1)NO
EC50 [1]: 6 µM | CC50 at 72 h [2]: > 50 µM | selectivity ratio ([3]; HuH7 cells): > 8

O=C(NO)c1cn(-c2ccccc2)c2ccccc12
inhibition at 10 µM [4]: 11%

O=C(/C=C/c1cccc(C(F)(F)F)c1)NO
cytotoxicity at 72 h, 10 µM [5]: 6% | inhibition at 10 µM [4]: 43%

C/C(=C\C(=O)NO)c1ccccc1
EC50 [1]: 3.2 µM | CC50 at 72 h [2]: 59 µM | selectivity ratio ([3]; HuH7 cells): 18

O=C(/C=C/c1ccccn1)NO
cytotoxicity at 72 h, 10 µM [5]: 1% | inhibition at 10 µM [4]: 58%

O=C(/C=C/c1ccc(C(F)(F)F)cc1)NO
EC50 [1]: 0.14 µM | CC50 at 72 h [2]: 25 µM | selectivity ratio ([3]; HuH7 cells): 178

O=C(NO)c1cc2cc(C(F)(F)F)ccc2s1
cytotoxicity at 72 h, 10 µM [5]: 0% | inhibition at 1 µM [6]: 16% | inhibition at 10 µM [4]: 94% | cytotoxicity at 72 h, 1 µM [7]: 10%

O=C(/C=C/c1cccc(S(=O)(=O)Nc2ccccc2)c1)NO [BELINOSTAT]
EC50 [1]: 0.12 µM | CC50 at 72 h [2]: 0.68 µM | selectivity ratio ([3]; huh-7): 6

O=C(NO)c1cc2ccccc2o1
EC50 [1]: 1.8 µM | CC50 at 72 h [2]: 54 µM | selectivity ratio ([3]; HuH7 cells): 30

O=C(NO)c1cc2ccccc2s1
EC50 [1]: 1 µM | CC50 at 72 h [2]: 28 µM | selectivity ratio ([3]; HuH7 cells): 28

O=C(NO)c1cc2ccc(C(F)(F)F)cc2s1
cytotoxicity at 72 h, 10 µM [5]: 13% | inhibition at 1 µM [6]: 0% | inhibition at 10 µM [4]: 83% | cytotoxicity at 72 h, 1 µM [7]: 4%

O=C(NO)c1cc2ccccc2n1-c1ccccc1
cytotoxicity at 72 h, 10 µM [5]: 15% | inhibition at 10 µM [4]: 41%

O=C(/C=C/c1ccc(C(F)(F)F)cc1Cl)NO
EC50 [1]: 1.1 µM | CC50 at 72 h [2]: 15 µM | selectivity ratio ([3]; HuH7 cells): 14

Nc1ccccc1NC(=O)c1ccc(CNC(=O)OCc2cccnc2)cc1 [ENTINOSTAT]
EC50 [1]: 1.4 µM | CC50 at 72 h [2]: 5.1 µM | selectivity ratio ([3]; huh-7): 4

O=C(CCc1ccc(C(F)(F)F)cc1)NO
cytotoxicity at 72 h, 10 µM [5]: 0% | inhibition at 10 µM [4]: 35%

COc1ccc(Cn2ccc3ccc(C(=O)NO)cc32)cc1
EC50 [1]: 1.8 µM | CC50 at 72 h [2]: 11 µM | selectivity ratio ([3]; HuH7 cells): 6

O=C(/C=C/c1ccc(C(F)(F)F)cc1F)NO
EC50 [1]: 0.12 µM | CC50 at 72 h [2]: 14 µM | selectivity ratio ([3]; HuH7 cells): 117

Cc1ccc(/C=C/C(=O)NO)cc1
cytotoxicity at 72 h, 10 µM [5]: 0% | inhibition at 10 µM [4]: 15%

O=C(O)c1sc2ccccc2c1S(=O)(=O)c1ccccc1
cytotoxicity at 72 h, 10 µM [5]: 2% | inhibition at 10 µM [4]: 19%

O=C(/C=C/c1c(F)cc(C(F)(F)F)cc1F)NO
EC50 [1]: 0.54 µM | CC50 at 72 h [2]: 12 µM | selectivity ratio ([3]; HuH7 cells): 22

O=C(/C=C/c1ccncc1)NO
cytotoxicity at 72 h, 10 µM [5]: 0% | inhibition at 10 µM [4]: 20%

O=C(C=C(c1ccccc1)c1ccccc1)NO
cytotoxicity at 72 h, 10 µM [5]: 4% | inhibition at 10 µM [4]: 64%

COc1cc(NC(=O)CCCCCCC(=O)NO)ccc1-c1cnco1
EC50 [1]: 0.21 µM | CC50 at 72 h [2]: 2.6 µM | selectivity ratio ([3]; HuH7 cells): 12

CN1CCc2c(c3ccccc3n2Cc2ccc(C(=O)NO)cc2)C1 [TUBASTATIN A]
cytotoxicity at 72 h, 10 µM [5]: 70% | inhibition at 10 µM [4]: 97%

Nc1ccccc1NC(=O)/C=C/c1ccc(C(F)(F)F)cc1
cytotoxicity at 72 h, 10 µM [5]: 82% | inhibition at 10 µM [4]: 94%

O=C(NO)c1cc2ccccc2n1Cc1ccccc1
cytotoxicity at 72 h, 10 µM [5]: 28% | inhibition at 10 µM [4]: 82%

COC(=O)/C=C/c1ccc(C(F)(F)F)cc1
cytotoxicity at 72 h, 10 µM [5]: 1% | inhibition at 10 µM [4]: 0%

O=C(/C=C/c1ccccc1C(F)(F)F)NO
cytotoxicity at 72 h, 10 µM [5]: 5% | inhibition at 10 µM [4]: 40%

N#Cc1ccc(/C=C/C(=O)NO)cc1
cytotoxicity at 72 h, 10 µM [5]: 18% | inhibition at 1 µM [6]: 45% | inhibition at 10 µM [4]: 99% | cytotoxicity at 72 h, 1 µM [7]: 16%

O=C(NCC1(c2nc(-c3ccccc3)cs2)CCOCC1)c1cccc(-c2noc(C(F)(F)F)n2)c1
cytotoxicity at 72 h, 10 µM [5]: 21% | inhibition at 10 µM [4]: 22%

O=C(NO)c1sc2ccccc2c1[S+]([O-])c1ccccc1 (stereo unspecified)
EC50 [1]: 1.4 µM | CC50 at 72 h [2]: > 50 µM | selectivity ratio ([3]; HuH7 cells): > 36

COC(=O)c1sc2ccccc2c1S(=O)(=O)c1ccccc1
cytotoxicity at 72 h, 10 µM [5]: 0% | inhibition at 10 µM [4]: 5%

O=C(NO)c1sc2ccccc2c1Sc1ccccc1
cytotoxicity at 72 h, 10 µM [5]: 4% | inhibition at 10 µM [4]: 8%

O=C(/C=C/c1ccc(C(F)(F)F)cn1)NO
EC50 [1]: 0.38 µM | CC50 at 72 h [2]: 13 µM | selectivity ratio ([3]; HuH7 cells): 34
